The list is not random: actives were taken first. Their share in the collection is about 4.4%.
MPTP block = permeability transition pore inhibition | isolated mouse mitochondria, Ca2+ swelling absorbance, 30 min | inhibition, % at 10 µM | 360,000 tested, 1.4% active | AID 602449;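 active means inhibition of 50% or more, scaled per plate between neutral and stimulator controls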;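 further: 0% = DMSO wells given calcium and 100% = 1 mM EGTA wells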
GRIN3A LBD mod = modulates the human NR3A ligand-binding domain. 340,000 tested, 2.5% active. Tm shift relative to glycine control, % at 25 µM. NR3A LBD differential scanning fluorimetry, Tm shift; 0% = protein alone, 100% = glycine-bound protein;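 active means melting temperature shift of at least 10% of the positive control shift, at one fixed dose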
EBI2 block = blocks human EBI2 receptor beta-arrestin signaling | P32249 | EBI2 beta-arrestin recruitment, luminescence, 7a,25-OHC stimulated | inhibition, % at 5 µM | 360,000 tested, 0.81% active | AID 651636; in the data active means inhibition above about 38%;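 further: enzyme fragment complementation signal reports receptor beta-arrestin coupling in cells; 0% = agonist plus DMSO wells and 100% = wells without agonist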
Target sequence (P32249 whole entry, looked up, the tested form may be a part): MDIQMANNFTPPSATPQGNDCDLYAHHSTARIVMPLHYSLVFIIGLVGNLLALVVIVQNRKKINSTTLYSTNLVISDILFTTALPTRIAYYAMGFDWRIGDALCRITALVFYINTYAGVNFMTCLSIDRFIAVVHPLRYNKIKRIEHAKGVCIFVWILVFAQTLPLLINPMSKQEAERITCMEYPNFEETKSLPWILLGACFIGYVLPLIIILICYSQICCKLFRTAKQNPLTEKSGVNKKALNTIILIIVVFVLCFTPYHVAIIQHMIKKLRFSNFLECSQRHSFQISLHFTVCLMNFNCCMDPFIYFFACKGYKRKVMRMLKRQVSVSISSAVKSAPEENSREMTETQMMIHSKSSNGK
SENP1 FRET inh = inhibitors of human SENP1 SUMO protease catalytic domain. Q9P0U3. recombinant SENP1 catalytic domain, CyPet-SUMO1-YPet FRET cleavage. inhibition, % at 10 µM. 360,000 tested, 0.21% active. AID 624204;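 active means inhibition at least 30% at 10 µM, raw YFP signal under a set limit, fluorescence ratio 0.5 to 1.5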;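 further: 0% = enzyme with DMSO and 100% = no enzyme wells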
Target sequence (Q9P0U3 419-644 limits assumed): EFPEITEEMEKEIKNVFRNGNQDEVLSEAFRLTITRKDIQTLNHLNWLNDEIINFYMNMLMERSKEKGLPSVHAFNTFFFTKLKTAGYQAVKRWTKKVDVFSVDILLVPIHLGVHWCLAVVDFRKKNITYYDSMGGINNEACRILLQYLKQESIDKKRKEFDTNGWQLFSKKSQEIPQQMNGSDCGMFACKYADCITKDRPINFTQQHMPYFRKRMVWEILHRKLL
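system = hSENP1 catalytic domain, recombinant | reagent = SFCypet-SUMO1-SFYpet substrate at 25 nM | doses = one dose per compound, 10 µM, 0.5% DMSO | incubation = enzyme reaction for 50 min at room temperature, dark | measured by = FRET, CFP and YFP emission | controls = no-enzyme low, enzyme-DMSO high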
MPTP counter = Rhodamine 123 counter-screen of mitochondrial pore hits; 5,000 tested, 78% active; isolated mitochondria, membrane potential, Rhodamine 123 fluorescence; shares compounds with MPTP block; inhibition, % at 10 µM; in the data active means inhibition above about 22%;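 further: 0% = DMSO vehicle and 100% = positive control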
The depositor's hits bear a star; / = no result shown.

SMILES | MPTP block | GRIN3A LBD mod | EBI2 block | SENP1 FRET inh | MPTP counter
Cc1cccc(NC(=O)C2C(c3ccccc3)C2(Cl)Cl)c1C (centres undefined) | 71.4* | -4.6 | 7.5 | -1.1 | 76.7*
CC(C)C(C)(C#N)NC(=O)CSc1nc(C2CCCCC2)n(-c2ccccc2)n1 (centres undefined) | 0.6 | -1.6 | 5.7 | 2.8 | /
COc1cc(S(=O)(=O)N(C)C2CCCCC2)c(C)cc1C | -0.6 | 1.9 | -2.6 | -0.3 | /
COc1ccc(NC(=S)NC(NC(=O)/C=C/c2ccccc2)C(Cl)(Cl)Cl)cc1 (centres undefined) | 95.5* | 5.3 | 15.3 | 2.1 | 65.0*
O=C1c2ccccc2C(Nc2cccc(C(F)(F)F)c2)N1Cc1ccco1 (centres undefined) | 63.2* | -6.3 | 9.0 | -4.5 | 32.7*
Cc1cc(C)c2sc(N(CCCN(C)C)C(=O)c3ccc(S(=O)(=O)N(C)C4CCCCC4)cc3)nc2c1 | 77.3* | 5.1 | -1.5 | -1.1 | -11.8
COc1cccc2sc(N(CCN(C)C)C(=O)c3ccc(S(=O)(=O)N4CCCC4)cc3)nc12 | -0.7 | 5.4 | -4.8 | 1.1 | /
O=C(COc1ccc(Cl)cc1Cl)Nc1ccccc1NS(=O)(=O)c1cccs1 | 65.9* | 5.4 | -6.1 | 10.7 | 78.9*
O=C(Nc1ccc(Br)cc1F)c1ccncc1 | -3.1 | 0.0 | -9.6 | -0.1 | /
Cc1ccc(S(=O)(=O)CNC(=S)c2cccc(Cl)c2)cc1 | 76.8* | 0.4 | 4.9 | 0.6 | 82.8*
O=C(C(=O)c1cc(Br)ccc1O)c1cc(Br)ccc1O | 94.8* | 19.8* | -12.5 | 2.6 | 97.0*
Cc1cc(C)nc(/N=C(\N)Nc2cccc(OCc3ccccc3)c2)n1 | 82.9* | 0.8 | -6.0 | -0.2 | 64.1*
CC1CN(S(=O)(=O)c2ccc(C(=O)Nc3nncs3)cc2)CC(C)O1 (centres undefined) | 0.4 | -2.2 | -9.4 | 0.0 | /
Cc1ccc(C)c(SCC(=O)NC2CCS(=O)(=O)C2)c1 (centres undefined) | 2.5 | 1.1 | -2.6 | 1.1 | /
Cc1ccc(Cl)cc1NC(=O)CC(O)(C(F)(F)F)C(F)(F)F | 94.8* | -5.5 | -13.9 | 3.2 | 93.5*
CC(C)C[C@@H](CO)NS(=O)(=O)c1cc(Cl)ccc1F | -0.3 | 0.2 | -10.5 | -0.8 | /
O=C(Nc1ccccc1Cl)N1CCN(c2ccc3nnc(-c4ccccc4)n3n2)CC1 | -0.6 | -11.5 | -3.0 | -0.4 | /
Cc1cccc(NC(=O)NC(C)CCc2ccccc2)c1 (centres undefined) | 63.6* | -5.4 | 14.3 | 0.9 | 73.2*
CN=C(Nc1cccc(Cl)c1)SC1CC(=O)N(c2ccc(OC)cc2)C1=O (centres undefined) | -1.1 | -9.4 | 8.3 | 2.0 | /
CC(C)n1c(O)c(N=NC(=O)Cc2csc(N3CCOCC3)n2)c2ccccc21 | -0.8 | -0.1 | -3.7 | 1.9 | /
CC(=O)c1ccc(OCc2ccc(Oc3c(Cl)cccc3[N+](=O)[O-])cc2)cc1 | 55.7* | -5.6 | 14.9 | 1.3 | 35.7*
Cc1ccc2nc(N/C(=N/S(=O)(=O)c3ccc(F)cc3F)c3ccccc3)sc2c1 | 50.1* | 0.7 | 4.0 | 1.4 | 69.3*
O=C(CCN1CCCCC1=O)NC1CCCN(Cc2ccc(Cl)cc2)C1 (centres undefined) | 2.7 | 2.1 | -3.8 | -2.3 | /
O=S(=O)(c1ccc(NC(=S)NCCC(c2ccccc2)c2ccccc2)cc1)N1CCOCC1 | 97.0* | 16.5* | 4.3 | -0.2 | 80.1*
Cn1c(=O)c2c(nc(NCc3ccco3)n2C/C=C/c2ccccc2)n(C)c1=O | 88.6* | 0.6 | -32.0 | -0.8 | 106.0*
SMILES | MPTP block | GRIN3A LBD mod | EBI2 block | SENP1 FRET inh | MPTP counter
COc1cccc(/C(O)=C/c2nc3ccc(C(=O)NCCc4cccc(C)c4)cc3[nH]c2=O)c1 | 1.4 | -3.2 | -0.8 | -29.7 | /
Cc1cc(C)c(S(=O)(=O)NC2CC3CCC2C3)c(C)c1 (centres undefined) | -0.5 | -3.5 | 12.6 | -0.6 | /
CC(=O)c1ccc(OCc2ccc(C(=O)c3ccccc3)cc2)cc1 | 93.8* | 0.1 | -8.4 | 2.9 | 94.2*
CCCc1[nH]nc2c1C(c1cccnc1)C(C#N)=C(N)O2 (centres undefined) | -2.4 | -0.1 | -4.9 | -1.2 | /
c1ccc2c(c1)ncn2CCCCOc1ccc2c(c1)CCC2 | 88.3* | 0.1 | 3.1 | 0.4 | 95.8*
O=S(=O)(O)c1ccc(NN=Cc2ccccc2O)cc1 | -2.2 | -5.9 | -2.8 | -5.2 | /
CN(C)c1ccc(C(=O)N2CCCC2)cc1 | -2.1 | -0.7 | -17.9 | -0.9 | /
Cc1[nH]c2ccccc2c1N=Nc1c(C)n(C)n(-c2ccccc2)c1=O | -0.5 | 1.3 | -2.9 | 1.5 | /
Cc1ccc(OCCCCn2cnc3ccccc32)cc1 | 0.7 | -0.9 | 2.6 | -0.2 | /
O=C(NC(=S)Nc1ccc(S(=O)(=O)N2CCCCC2)cc1)c1ccccc1 | 2.0 | -15.9 | 36.4 | -0.3 | /
COCCNC(=O)C(c1ccc(C)o1)N(C(=O)c1snc(C(N)=O)c1N)c1ccc(C)cc1 (centres undefined) | 0.5 | / | 14.3 | -19.7 | /
COc1ccc(CN(C)c2ccc(S(=O)(=O)N3CCN(C)CC3)cc2[N+](=O)[O-])cc1OC | 97.0* | -2.7 | -6.0 | 1.3 | 99.0*
CCCn1c(SCC(=O)Nc2nc3c(s2)CCCC3)nc2c1c(=O)n(C)c(=O)n2C | 84.6* | 1.1 | 2.4 | 0.8 | 32.6*
S=C(Nc1ccc(Oc2ccccc2)cc1)Nc1cccnc1 | 71.4* | -0.3 | -1.9 | -0.1 | 85.5*
Cc1n[nH]c(=O)nc1Nc1ccc(O)cc1 | -1.8 | -0.7 | -13.6 | 2.7 | /
Cc1ccnc(SCC(=O)Nc2sc3c(c2C#N)CCCC3)n1 | 100.4* | 0.7 | 11.9 | 1.2 | 125.0*
Cc1ccccc1OCCCCn1cnc2ccccc21 | 92.6* | 2.9 | 2.1 | 4.6 | 88.7*
COc1ccc(-c2cc3ccc(O)cc3oc2=O)cc1OC | -0.5 | -18.6 | -5.2 | -22.5 | /
CC(=O)N1CCCc2cc(S(=O)(=O)NCCC3=CCCCC3)ccc21 | 51.0* | -0.3 | 2.2 | -0.4 | 23.4*
O=C(Nc1cccc([N+](=O)[O-])c1)Nc1cccs1 | 89.1* | 19.2* | 9.0 | 1.4 | 85.5*
O=C(N/N=C/c1cc2ccccc2[nH]1)c1ccccc1Cl | 0.4 | 4.6 | 7.5 | 1.1 | /
O=c1c(Sc2ccccc2)c(C(F)(F)F)[nH]n1-c1ccccc1 | 70.1* | 3.8 | -1.5 | -1.4 | 88.8*
CN(C)CCOc1nc(-c2ccccc2)nc2c1oc1ccccc12 | 74.9* | -0.2 | -8.8 | -7.9 | -1.6
CN(CC(=O)Nc1ccc(Cl)cc1)c1ccc(S(=O)(=O)N2CCCCC2)cc1[N+](=O)[O-] | 82.4* | 10.8* | 19.9 | -11.7 | 66.6*
CC(C)COc1ccc(-c2nnc(-c3ccco3)o2)cc1 | 4.6 | 1.4 | -10.2 | 0.1 | /
Cc1ccc(S(=O)(=O)NC(CC(=O)O)c2ccc(F)cc2)cc1 (centres undefined) | 0.2 | 0.8 | 3.9 | 0.7 | /
CC(C)CC(=O)NC(=S)Nc1ccc(N2CCN(C(=O)c3cccs3)CC2)cc1 | 93.2* | 1.2 | 14.8 | 1.7 | 63.7*
Cc1ccc(S(=O)(=O)NCC(C)NC(=O)CN2CCOCC2)cc1 (centres undefined) | 0.4 | -2.7 | -2.9 | 0.6 | /

Screens as filed in PubChem BioAssay.
